Experimental data published in article PMC3382723 (The Journal of General Physiology, 2012).
Values joined by “and” are separate entries in the source; they are usually repeats but may differ in a detail not shown here. Identical values can stand only once. Like-named read-outs stand apart in the source and are kept apart here.

Tests used:
homomeric Kv7.3 channels = conditions: ref Li et al., 2005; cited from earlier work
[1] = test system: coexpressed Kv7.2 and Kv7.3 subunits; conditions: ref Li et al., 2005; cited from earlier work
[2] = test system: homomeric Kv7(EEE) channels; conditions: expressed as homomers; ref Hernandez et al., 2008; cited from earlier work
[3] = test system: concatenated Kv7.2-7.3 channels; assay: DiC8-PI; format: cell-based; conditions: n = 9-21
In short: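 HM1-CHO cells were transiently transfected with concatenated Kv7.2-7.3 cDNA plus an EGFP plasmid using Lipofectamine 2000. Inside-out patches at 0 mV and 22°C, in 165 mM KCl/HEPES/EGTA bath, pH 7.2, with 0.1 µM ATPγS. Stepwise PI(4,5)P2 analog, 0.1–300 µM, by fast perfusion. Popen was taken over the last 20 s and corrected for channel number. n = 9–21 patches per concentration.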

[4] = target: heteromeric Kv7.2/7.3 channels (Homo sapiens, UniProt O43525+O43526); assay: DiC8-PI; format: cell-based
Chain of heteromeric Kv7.2/7.3 channels (O43525 whole entry, the tested form may be a part): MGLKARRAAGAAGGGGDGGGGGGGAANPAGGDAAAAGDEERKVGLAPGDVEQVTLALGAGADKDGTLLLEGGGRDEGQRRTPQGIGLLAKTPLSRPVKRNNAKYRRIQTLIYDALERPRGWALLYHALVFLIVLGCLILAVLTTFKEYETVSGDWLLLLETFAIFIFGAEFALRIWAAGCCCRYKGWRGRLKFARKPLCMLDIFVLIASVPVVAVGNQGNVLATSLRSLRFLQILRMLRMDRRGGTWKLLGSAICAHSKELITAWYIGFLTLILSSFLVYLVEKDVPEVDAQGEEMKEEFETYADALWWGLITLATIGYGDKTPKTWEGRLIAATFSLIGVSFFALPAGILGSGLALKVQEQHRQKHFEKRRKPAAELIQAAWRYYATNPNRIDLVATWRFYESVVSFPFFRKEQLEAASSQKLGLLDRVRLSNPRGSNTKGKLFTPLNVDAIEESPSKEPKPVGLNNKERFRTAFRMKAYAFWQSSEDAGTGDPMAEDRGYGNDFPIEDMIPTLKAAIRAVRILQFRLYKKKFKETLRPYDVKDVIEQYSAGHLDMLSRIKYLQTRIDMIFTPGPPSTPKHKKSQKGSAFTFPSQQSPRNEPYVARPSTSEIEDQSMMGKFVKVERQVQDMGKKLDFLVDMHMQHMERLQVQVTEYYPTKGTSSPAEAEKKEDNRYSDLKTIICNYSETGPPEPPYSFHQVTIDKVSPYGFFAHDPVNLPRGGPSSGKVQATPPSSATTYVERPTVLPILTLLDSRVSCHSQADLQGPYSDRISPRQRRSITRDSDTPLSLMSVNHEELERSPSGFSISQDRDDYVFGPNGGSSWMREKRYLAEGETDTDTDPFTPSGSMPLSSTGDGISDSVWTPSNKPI
Chain of heteromeric Kv7.2/7.3 channels (O43526 whole entry, the tested form may be a part): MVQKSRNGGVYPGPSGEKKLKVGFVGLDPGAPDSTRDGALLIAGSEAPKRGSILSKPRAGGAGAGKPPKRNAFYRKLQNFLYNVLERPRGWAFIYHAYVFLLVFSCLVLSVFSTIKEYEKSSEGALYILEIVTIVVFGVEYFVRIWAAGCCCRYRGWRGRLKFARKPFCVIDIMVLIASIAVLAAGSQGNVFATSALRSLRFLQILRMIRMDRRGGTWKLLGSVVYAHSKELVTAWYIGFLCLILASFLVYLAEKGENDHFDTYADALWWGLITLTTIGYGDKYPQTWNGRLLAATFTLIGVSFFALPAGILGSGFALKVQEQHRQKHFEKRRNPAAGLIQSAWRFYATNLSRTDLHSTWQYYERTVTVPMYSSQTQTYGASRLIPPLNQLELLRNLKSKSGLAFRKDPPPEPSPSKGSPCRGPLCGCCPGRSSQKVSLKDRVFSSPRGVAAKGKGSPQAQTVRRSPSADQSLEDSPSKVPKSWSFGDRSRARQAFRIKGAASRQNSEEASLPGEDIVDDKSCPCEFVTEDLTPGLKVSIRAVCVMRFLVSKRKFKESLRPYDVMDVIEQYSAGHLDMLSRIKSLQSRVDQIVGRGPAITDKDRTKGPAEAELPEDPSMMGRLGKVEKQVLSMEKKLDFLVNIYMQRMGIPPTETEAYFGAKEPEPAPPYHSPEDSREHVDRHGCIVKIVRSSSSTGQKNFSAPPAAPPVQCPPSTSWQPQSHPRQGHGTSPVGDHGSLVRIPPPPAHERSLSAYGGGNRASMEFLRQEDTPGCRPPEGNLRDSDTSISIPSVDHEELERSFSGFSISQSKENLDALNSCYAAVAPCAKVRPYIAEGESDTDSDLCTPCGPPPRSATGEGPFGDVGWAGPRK
In short: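 CHO cells stably cotransfected with human Kv7.2 and Kv7.3. Patches at 22 ± 0.5°C were excised inside-out and held at 0 mV. Bath was 165 mM KCl, 5 mM HEPES, 10 mM EGTA, pH 7.2, with 0.1 µM ATPγS. The PI(4,5)P2 analog was given by piezo microperfusion, rising from 0.1 to 300 µM, 30 s–2 min per step. Popen was taken over the last 20 s, corrected for channel number, with control subtracted. 11–29 patches per concentration. Weighted two-component Hill fit, shared nH.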

[5] = test system: Kv7.2/Kv7.3(EEE) mutant channels; assay: Activation model fitted to the DiC8-PI; format: cell-based
In short: (§1)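 A binding/gating scheme was fitted to mean inside-out patch Popen–concentration data for the water-soluble PI(4,5)P2 analog: Kv7.2/Kv7.3 from 20–49 patches, Kv7.2/Kv7.3(EEE) from 8–13 patches. The scheme has two pairs of independent high-affinity (K3, Kv7.3) and low-affinity (K2, Kv7.2) sites and three open states (E3, E2, E1). Occupancies follow mass action with microscopic reversibility. Popen is the sum of the open-state occupancies.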

[6] = target: heteromeric Kv7.2/Kv7.3(EEE) channels (Homo sapiens, UniProt O43525+O43526, K462E/K469E/R471E); assay: DiC8-PI; format: cell-based; conditions: single-component fit
Chain of heteromeric Kv7.2/Kv7.3(EEE) channels (O43525 whole entry K462E/K469E/R471E, the tested form may be a part): as the sequence (O43525 whole entry, the tested form may be a part) above, with K462E, K469E, R471E counted along it
Chain of heteromeric Kv7.2/Kv7.3(EEE) channels (O43526 whole entry, the tested form may be a part): as the sequence (O43526 whole entry, the tested form may be a part) above
In short: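 CHO cells expressing WT Kv7.2 with Kv7.3 […]. Excised inside-out patches were held at 0 mV, 22°C, in 165 mM KCl, 5 mM HEPES, 10 mM EGTA, pH 7.2, with 0.1 µM ATPγS. The PI(4,5)P2 analog was applied in incremental concentrations by fast piezo microperfusion. Popen was taken over the last 20 s and corrected for channel number. n = 8–13 patches.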

homomeric Kv7.2 channels [7] = target: T1, homomeric Kv7.2 channels (Homo sapiens, UniProt O43526); conditions: ref Li et al., 2005; cited from earlier work
T1 sequence (O43526 whole entry): as the sequence (O43526 whole entry, the tested form may be a part) above

homomeric Kv7.2 channels [8] = target: T1, homomeric Kv7.2 channels; assay: DiC8-PI; format: cell-based; conditions: single-component Hill fit
In short: (§2)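 HM1-CHO cells (human M1 receptor) were transiently transfected with human Kv7.2 or Kv7.3 A315T, plus EGFP. Excised inside-out patches were held at 0 mV, 22°C, with 0.1 µM ATPγS in the pH 7.2 KCl bath. The PI(4,5)P2 analog was applied in incremental concentrations. Popen was corrected for channel number. Single-component Hill fit. n = 7–19 patches (Kv7.2) and 7–15 patches (Kv7.3T).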

[9] = target: T2, homomeric Kv7.3^T (A315T) channels (Homo sapiens, UniProt O43525, A315T); assay: DiC8-PI; format: cell-based; conditions: single-component Hill fit
T2 sequence (O43525 1-872 A315T): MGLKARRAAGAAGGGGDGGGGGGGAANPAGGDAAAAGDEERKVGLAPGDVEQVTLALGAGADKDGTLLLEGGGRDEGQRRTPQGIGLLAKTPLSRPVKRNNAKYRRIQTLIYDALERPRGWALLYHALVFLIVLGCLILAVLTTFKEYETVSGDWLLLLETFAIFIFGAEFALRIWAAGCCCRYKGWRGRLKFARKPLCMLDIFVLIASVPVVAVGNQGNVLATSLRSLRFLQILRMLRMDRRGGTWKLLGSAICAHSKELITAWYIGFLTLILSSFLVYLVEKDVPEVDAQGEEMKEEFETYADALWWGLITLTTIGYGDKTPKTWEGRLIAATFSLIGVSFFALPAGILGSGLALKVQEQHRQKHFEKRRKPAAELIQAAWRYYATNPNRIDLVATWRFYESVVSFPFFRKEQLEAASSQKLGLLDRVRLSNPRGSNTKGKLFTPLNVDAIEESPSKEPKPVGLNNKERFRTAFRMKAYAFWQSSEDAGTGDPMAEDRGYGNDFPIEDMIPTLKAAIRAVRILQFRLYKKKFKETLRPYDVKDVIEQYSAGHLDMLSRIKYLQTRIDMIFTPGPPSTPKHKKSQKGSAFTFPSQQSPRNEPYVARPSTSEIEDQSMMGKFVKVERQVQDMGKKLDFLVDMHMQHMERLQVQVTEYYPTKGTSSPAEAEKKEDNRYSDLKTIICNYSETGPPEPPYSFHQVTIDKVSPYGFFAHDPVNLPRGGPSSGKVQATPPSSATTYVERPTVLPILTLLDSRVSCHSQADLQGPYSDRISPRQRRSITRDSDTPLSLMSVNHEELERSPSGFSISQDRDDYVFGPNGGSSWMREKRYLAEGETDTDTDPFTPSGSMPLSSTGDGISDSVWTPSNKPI
In short: as §2

Kv7.2/Kv7.3 channels = assay: Activation model fitted to the DiC8-PI; format: cell-based, human
In short: as §1

[10] = test system: coexpressed Kv7.2 and Kv7.3; conditions: cited from earlier work
[11] = test system: concatemeric Kv7.2/Kv7.3 dimer; conditions: ref Hadley et al., 2003; cited from earlier work
[12] = patches with only a single active channel

**Q.** For `CCCCCCCC(=O)OC[C@H](COP(=O)(O)O[C@@H]1[C@H](O)[C@H](O)[C@@H](OP(=O)(O)O)[C@H](OP(=O)(O)O)[C@H]1O)OC(=O)CCCCCCC` [DiC8-PI(4,5)P2, dioctanoylphosphatidyl-4,5-bisphosphate], which EC50 (homomeric Kv7.3 channels) is on record?
**A.** The EC50 was 2.6 µM.

**Q.** And the Hill slope (homomeric Kv7.3 channels)?
**A.** The Hill slope was 1.33.

**Q.** What about the EC50 [1] of the same compound?
**A.** Its EC50 is 40 µM.

**Q.** What about the “fold less sensitive than WT channels” value [2] of the same compound?
**A.** The value was > 100 fold.

**Q.** What about the “concentration-response curve compared with K2/3-CHO cells” value [3] of the same compound?
**A.** Its value is “very similar biphasic”.

**Q.** What about the “Popen(max1)” value ([4]; component 1, single- and pauci-channel patches, 0 mV) of the same compound?
**A.** Its value is 0.2 ± 0.0073 and ~0.2.

**Q.** What about the “Popen(max2)” value ([4]; component 2, single- and pauci-channel patches, 0 mV) of the same compound?
**A.** Its value is 0.6 ± 0.0012.

**Q.** What about the Hill coefficient ([4]; constrained the same for both components, single- and pauci-channel patches) of the same compound?
**A.** Its Hill coefficient is 1.4 ± 0.06 and ~1.4.

**Q.** What about the “Popen at full opening” value ([4]; higher ligand concentrations, 0 mV) of the same compound?
**A.** Its value is ~0.8.

**Q.** And the “partial channel opening, % of the maximum Popen” value ([4]; low concentrations, binding to Kv7.3 subunit)?
**A.** The value was ~25%.

**Q.** What about the “Hill coefficient nH” value [4, 12] of the same compound?
**A.** The value was 1.6 ± 0.36.

**Q.** And the “Popen(max1)” value [4, 12]?
**A.** Its value is 0.28 ± 0.045.

**Q.** And the “Popen(max2)” value [4, 12]?
**A.** The value was 0.61 ± 0.0074.

**Q.** What about the “factor between apparent affinities of high- and low-affinity sites” value ([4]; two-component curves) of the same compound?
**A.** The value was “about 60”.

**Q.** And the E1 ([5]; model 4 free fit)?
**A.** The E1 was 0.89 ± 0.43.

**Q.** What about the E2 ([5]; model 4 free fit) of the same compound?
**A.** The E2 was 0.00.

**Q.** And the E3 ([5]; model 4 free fit)?
**A.** The E3 was 0.04 ± 0.14.

**Q.** What about the “Po (max)” value ([5]; model 4 free fit) of the same compound?
**A.** The value was 0.47.

**Q.** And the “maximum open probability Po3 (both Kv7.3 sites occupied)” value ([5]; model 4 prediction, at 10 µM)?
**A.** The value was 0.027.

**Q.** And the Kd ([5]; read-out: K3, model 4 free fit)?
**A.** Its Kd is 0.94 µM.

**Q.** What about the “Hill coefficient nH” value [6] of the same compound?
**A.** Its value is 1.1 ± 0.1.

**Q.** And the EC50 ([6]; maximum Popen undetermined)?
**A.** Its EC50 is 265 ± 74 µM.

**Q.** And the Hill slope (homomeric Kv7.2 channels [7])?
**A.** The Hill slope was 0.97.

**Q.** And the “Hill coefficient nH” value (homomeric Kv7.2 channels [8])?
**A.** The value was 0.76 ± 0.08.

**Q.** And the EC50 (homomeric Kv7.2 channels [8]; 0 mV)?
**A.** The EC50 was 76.2 µM and 76 µM.

**Q.** What about the “Hill coefficient nH” value [9] of the same compound?
**A.** The value was 0.95 ± 0.2.

**Q.** What about the EC50 ([9]; 0 mV) of the same compound?
**A.** Its EC50 is 3.6 ± 1 µM.

**Q.** What about the “Po (max)” value (Kv7.2/Kv7.3 channels; model 4) of the same compound?
**A.** Its value is 0.82.

**Q.** What about the “E1, gating equilibrium constant” value (Kv7.2/Kv7.3 channels; model 4, all four sites occupied) of the same compound?
**A.** The value was 4.42 ± 0.61.

**Q.** And the “E2, gating equilibrium constant” value (Kv7.2/Kv7.3 channels; model 4, two high- and one low-affinity site occupied)?
**A.** Its value is 0.46 ± 0.39.

**Q.** What about the “E3, gating equilibrium constant” value (Kv7.2/Kv7.3 channels; model 4, two high-affinity sites occupied) of the same compound?
**A.** Its value is 0.26 ± 0.07.

**Q.** And the “concentration at which Po3 peaks” value (Kv7.2/Kv7.3 channels; model 4 prediction)?
**A.** The value was “around 7 µM”.

**Q.** What about the “peak open probability Po3 (only Kv7.3 subunits bound)” value (Kv7.2/Kv7.3 channels; model 4 prediction, around 7 µM) of the same compound?
**A.** Its value is 0.145.

**Q.** Which “Hill slope of TEA inhibition” value ([10]; ref Shapiro et al. [2000]) does the source give for `CC[N+](CC)(CC)CC` [TEA, tetraethylammonium] here?
**A.** Its value is 0.58.

**Q.** What about the “Hill slope of TEA inhibition” value ([10]; single binding site equation, ref Hadley et al., 2003) of the same compound?
**A.** The value was 0.98 ± 0.02.

**Q.** And the “Hill slope of TEA inhibition” value [11]?
**A.** The value was 0.97 ± 0.12.
